Data published in PubChem BioAssay.
Inconclusive results are not listed.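 The calls were made as follows, unless noted: active = viability at or below 27.92% in each of two runs, the all-compound median minus 4 SD; inconclusive = no clear call, values can overlap the other calls; inactive = the rest.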

Experiments:
[1] = S. cerevisiae growth inhibition in permissive medium (OD615), pilot counter-assay for S. cerevisiae lifespan shortening project, permissive growth control (AID 705;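 active = growth inhibition above 25% in both replicates, a cutoff set 3 SD above the mean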); details: OD615, 24 h, at 10 µM, active compounds read high
Method in brief: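 Test system: Saccharomyces cerevisiae strain carrying genetically modified DeaD replicative-lifespan system; buffer or medium: SC raffinose/galactose permissive medium; dosing: one dose 10 µM, DMSO 0.25% final; times: 24 h exposure, 30 °C; measured by: OD at 615 nm; read-out basis: growth inhibition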

[2] = S. cerevisiae growth inhibition in restrictive medium, OD615, pilot screen, restrictive growth control, yeast lifespan reduction project (AID 706;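 active = growth inhibition above a set limit, 3 SD over mean compound inhibition, in both replicates, cut at about 43% in these data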;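 also: modified DeaD lifespan yeast strain shifted to restrictive glucose medium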); details: OD615, 48 h, at 10 µM, active compounds read high
Method in brief: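 material = engineered S. cerevisiae DeaD strain | buffer or medium = glucose-based CSMM-D restrictive medium | dosing = one concentration, 10 µM final, 0.25% DMSO | schedule = 4 h pre-growth plus 48 h compound exposure, 30 °C | detection = OD615 absorbance reading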

[3] = doxorubicin toxicity protection in MRP-1 cells – H69AR cells, CellTiter-Glo, duplicate, MRP-1 activator project, pilot screen (AID 807;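 active = viability increase at or above a cutoff of the median across tested compounds plus 3 SD, cut at about 8.5% in these data, passing the limit was not always enough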;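 also: compound pretreatment 18-22 h then 72 h combined with doxorubicin; 0% = doxorubicin alone and 100% = vehicle without doxorubicin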); details: H69AR viability with doxorubicin, CellTiter-Glo luminescence; at 10 µM; active compounds read high
[4] = viability of PTEN-null HCT116 cells – cell-based, HCT116 clonal line, CellTiter-Glo, pilot screen (AID 824); details: HCT116 PTEN-deleted viability, 60 h, at 10 µM, active compounds read low;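 also: 0% = 20 µM Hyamine control and 100% = vehicle cell control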
[5] = RAM pathway blockade in budding yeast – dse1pr::URA3 reporter, 5-FOA selection, pilot screen (AID 869;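 active = inhibition over a set limit, the all-compound mean plus 3 SD, in both replicate runs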;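 also: 0% = DMSO wells with no growth and 100% = 10 µM 1-NA-PP1 with full growth; RAM network block rescues cells from 5-FOA so hits raise OD615 growth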); details: S. cerevisiae dse1pr::URA3 5-FOA growth, OD615, 2 d; at 10 µM; active compounds read high; strain carries analog-sensitive mutant Cbk1 kinase
[6] = RAM signaling pathway blockade in yeast – S. cerevisiae, Pdr1DBD-CYC8 efflux-inhibited sensitized strain, primary screen (AID 1298;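 active = RAM network inhibition above 8.4% in each of two replicates, 3 SD over the compound average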;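 also: 0% = DMSO untreated cells without growth and 100% = 10 µM 1-NA-PP1 full growth; higher means more yeast growth rescued from 5-FOA killing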); details: S. cerevisiae cbk1-as DSE1-URA3 strain, 5-FOA growth OD615, 2 d; at 50 µM; active compounds read high

O=S(=O)(Cc1ccccc1)N1CCc2ccccc2C1
inactive: growth inhibition [1] 2.65% | growth inhibition [2] -4.61% | viability increase [3] -0.66% | viability [4] 95.8% | inhibition [5] 3.92% | RAM network inhibition [6] 6.16%

Cc1c(-c2ccco2)[n+](=O)c2c(n1[O-])CCCCC2
inactive: growth inhibition [1] -4.97% | growth inhibition [2] -4.29% | viability increase [3] -1.32% | viability [4] 105% | inhibition [5] 1.32% | RAM network inhibition [6] 8.4%

O=C(Oc1c(Cl)cc(Cl)c2cccnc12)N1CCCCC1
inactive: growth inhibition [1] -11.5% | growth inhibition [2] -7.42% | viability increase [3] -3.65% | viability [4] 77.5% | inhibition [5] 0.535% | RAM network inhibition [6] -1.03%

CN(C)c1ccc(C(=O)Nc2ccc(S(=O)(=O)NC3=NCCCCC3)cc2)cc1
inactive: growth inhibition [1] -6.28% | growth inhibition [2] -8.65% | viability increase [3] -3.44% | viability [4] 99.4% | inhibition [5] 1.61% | RAM network inhibition [6] 3.12%

COc1ccc(C2C(C(=O)N3CCN(c4ccccc4F)CC3)c3ccccc3C(=O)N2C)cc1 (stereo not given)
inactive: growth inhibition [1] -12.2% | growth inhibition [2] -6.36% | viability increase [3] -5.64% | viability [4] 74.3% | inhibition [5] 1.3% | RAM network inhibition [6] 4.16%

COc1ccc(CNC(=O)CSc2nnnn2-c2ccc(O)cc2)cc1
inactive: growth inhibition [1] -0.35% | growth inhibition [2] -9.08% | viability increase [3] -4.35% | viability [4] 98.6% | inhibition [5] 2.5% | RAM network inhibition [6] 3.74%

CCOc1ccccc1N(CC(=O)Nc1ccc2c(c1)OCO2)S(C)(=O)=O
inactive: growth inhibition [1] -8.59% | growth inhibition [2] -22.3% | viability increase [3] -0.96% | viability [4] 100% | inhibition [5] 1.7% | RAM network inhibition [6] -0.87%

COc1ccccc1-n1c(SCC(=O)Nc2nnc(C)s2)nc2c(c1=O)SCC2
inactive: growth inhibition [1] -5.29% | growth inhibition [2] 3.71% | viability increase [3] -3.7% | viability [4] 80.6% | inhibition [5] 0.81% | RAM network inhibition [6] 3.59%

O=c1c2cnn(-c3ccccc3)c2nc(-c2ccco2)n1-c1ccccc1
inactive: growth inhibition [1] -4.83% | growth inhibition [2] -7.2% | viability increase [3] -5.59% | viability [4] 55.4% | inhibition [5] 1.39% | RAM network inhibition [6] 8.81%

Oc1ccc(C=NCC2COc3ccccc3O2)cc1 (stereo not given)
inactive: growth inhibition [1] -7.84% | growth inhibition [2] 2.85% | viability increase [3] -5.39% | viability [4] 85.3% | inhibition [5] 1.54% | RAM network inhibition [6] -2.56%

CCOc1ccc(-n2c(SCC(=O)Nc3cc(C)on3)nc3c([nH]c4ccccc43)c2=O)cc1
inactive: growth inhibition [1] -16.7% | growth inhibition [2] -15.4% | viability increase [3] -6.08% | viability [4] 55.3% | inhibition [5] 0.94% | RAM network inhibition [6] 5.59%

C=CCn1c(C)cc(C(=O)COc2nncc3ccccc23)c1C
inactive: growth inhibition [1] -10.3% | growth inhibition [2] -15% | viability increase [3] -2.37% | viability [4] 74.2% | inhibition [5] 2.32% | RAM network inhibition [6] 0.87%

O=C(NCc1cccnc1)NC1(C(F)(F)F)Oc2ccccc2O1
inactive: growth inhibition [1] 4.4% | growth inhibition [2] 5.9% | viability increase [3] -5.46% | viability [4] 67.2% | inhibition [5] 0.81% | RAM network inhibition [6] 3.16%

COc1ccc(OC)c(N(CC(=O)Nc2ccc3c(c2)OCO3)S(=O)(=O)c2ccccc2)c1
inactive: growth inhibition [1] -11.4% | growth inhibition [2] -2.2% | viability increase [3] -2.35% | viability [4] 67.9% | inhibition [5] 3.23% | RAM network inhibition [6] 9.99%

COc1cc(C2CC(=O)C=C(O)C2)cc(OC)c1OC (stereo not given)
inactive: growth inhibition [1] -7.01% | growth inhibition [2] -6.56% | viability increase [3] 0.41% | viability [4] 99% | inhibition [5] 0.785% | RAM network inhibition [6] 5.78%

CCNc1nc(-c2ccc(Cl)cc2)cs1
inactive: growth inhibition [1] 1.33% | growth inhibition [2] 0.05% | viability increase [3] -1.74% | viability [4] 84.4% | inhibition [5] -0.24% | RAM network inhibition [6] -0.26%

COc1ccc(Oc2coc3c(CN(C)C)c(O)ccc3c2=O)cc1
inactive: growth inhibition [1] -5.32% | growth inhibition [2] -12.9% | viability increase [3] -7.46% | viability [4] 95.3% | inhibition [5] 0.075% | RAM network inhibition [6] -0.21%

Cc1ccc(S(=O)(=O)N2CCN(C(=O)CCC(=O)N3CCc4ccccc43)CC2)cc1
inactive: growth inhibition [1] -2.18% | growth inhibition [2] -5.78% | viability increase [3] -1.16% | viability [4] 99.4% | inhibition [5] -0.03% | RAM network inhibition [6] 2.05%

O=C(Nc1ccc(F)cc1)c1cc(S(=O)(=O)N2CCCCC2)cs1
inactive: growth inhibition [1] -4.36% | growth inhibition [2] 5.66% | viability increase [3] -2.46% | viability [4] 61.1% | inhibition [5] 2.75% | RAM network inhibition [6] -0.1%

O=C1C2C3C=CC(C3)C2C(=O)N1CCN1CCN(S(=O)(=O)c2ccc3ccccc3c2)CC1 (stereo not given)
inactive: growth inhibition [1] -8.82% | growth inhibition [2] 0.84% | viability increase [3] -5.03% | viability [4] 83.5% | inhibition [5] 1.27% | RAM network inhibition [6] 3.68%
